ChEMBL document CHEMBL1138793, “A three-dimensional in silico pharmacophore model for inhibition of Plasmodium falciparum cyclin-dependent kinases and discovery of different classes of novel Pfmrk specific inhibitors” (J Med Chem, 2004)
“And” between values parts separate entries of the source, which are not always exact repeats. Equal entries are not always repeated.

The compounds below were run against T1, Protein kinase Pfmrk (Plasmodium falciparum, UniProt P90584) (assay: Inhibition of Plasmodium falciparum cyclin-dependent kinase).
T1 sequence (P90584 whole entry): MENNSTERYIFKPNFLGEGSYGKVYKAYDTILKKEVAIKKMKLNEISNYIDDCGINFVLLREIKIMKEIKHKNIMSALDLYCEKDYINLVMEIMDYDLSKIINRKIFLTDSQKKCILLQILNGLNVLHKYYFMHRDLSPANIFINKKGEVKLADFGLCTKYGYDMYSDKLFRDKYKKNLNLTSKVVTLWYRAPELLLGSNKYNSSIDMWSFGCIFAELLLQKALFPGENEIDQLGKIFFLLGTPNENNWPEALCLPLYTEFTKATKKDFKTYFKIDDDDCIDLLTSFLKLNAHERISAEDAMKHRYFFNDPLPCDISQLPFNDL
Procedure, shortened: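 Recombinant 6xHIS-tagged Plasmodial CDK (3.0 μg) expressed in E. coli, assayed with 2.0 μg GST-tagged cyclin Pfcyc-1 and 5.0 μg RNA polymerase II CTD substrate in 40 mM Hepes pH 7.5, 30 mM MnCl₂, 2.0 mM DTT. Enzyme and compound preincubated 5 min at 30 °C. Reaction started with [γ-32P]ATP plus 12.5 μM ATP, run 35 min at 30 °C. Filter plate washed with phosphoric acid, counted by scintillation. Triplicates; IC50 from concentration range.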

Row | Structure (SMILES) | IC50
1 | CCOC(=O)c1cc([N+](=O)[O-])ccc1Cl | 87 µM
2 | NNC(Cc1c[nH]c2ccccc12)C(=O)O (stereo unspecified) | 182 µM
3 | CC1NN=C(c2ccccc2)C1[N+](=O)[O-] (stereo unspecified) | 394 µM
4 | O=C(/C=C/c1ccccn1)c1ccc([N+](=O)[O-])cc1 | 18 µM
5 | O=C1Nc2ccc([N+](=O)[O-])cc2/C1=C/c1ccccc1O | 35 µM
6 | O=C1c2cc(F)ccc2-n2c1nc1ncccc1c2=O | 4.7 µM
7 | Cc1cc(Cl)ccc1NC(=O)c1cccc([N+](=O)[O-])c1 | 69 µM
8 | O=C(/C=C/c1ccccc1)c1cccc([N+](=O)[O-])c1 | 10 µM
9 | CC(=O)Nc1ccc(C(=O)/C=C/c2ccccc2)cc1 | 17 µM
10 | O=C(Cl)c1c2c(nc3c(Cl)cc(Cl)cc13)-c1ccc(Cl)cc1CC2 | 25 µM
11 | CN1C(=O)/C(=C\C(=O)c2ccc(Br)cc2)c2ccccc21 | 29 µM
12 | O=C1NC(=O)/C(=C2/C(=O)Nc3ccc(F)cc32)S1 | 30 µM
13 | COc1ccc(-c2nnc(N(CCO)CCO)o2)cc1 | 35.8 µM
14 | CCOC(=O)/C(=C\c1ccccn1)C(=O)c1ccc([N+](=O)[O-])cc1 | 61 µM
15 | O=C1Nc2ccccc2/C1=C/C(=O)c1ccccc1 | 4 µM
16 | O=C1Nc2ccccc2/C1=C\c1ccc(C(F)(F)F)cc1 | 138 µM
17 | O=C1c2ccc(Cl)cc2-n2c1nc1ncccc1c2=O | 3.5 µM
18 | COc1ccc2c(c1)/C(=C1\SC(=S)NC1=O)C(=O)N2 | 17.1 µM

Row | Structure (SMILES) | IC50
19 | O=S(=O)(O)c1cc(O)c(/N=N/c2ccc(O)cc2O)c2ccccc12 | 11 µM
20 | O=[N+]([O-])c1cc(S(=O)(=O)Nc2ccc(C(F)(F)F)cc2)sc1Cl | 2.5 µM
21 | N#C/C(=C1\OC(=O)N(c2ccc(Cl)cc2)C1=O)c1ccc(Cl)cc1 | 14 µM
22 | O=C(CCl)Nc1nc2c(Cl)cccc2s1 | 38 µM and 38.3 µM
23 | NC(=S)NC1(c2ccccc2)OC(=O)c2ccccc21 (stereo unspecified) | 70 µM
24 | O=C1c2cc([N+](=O)[O-])ccc2-n2c1nc1ncccc1c2=O | 0.13 µM
25 | Cc1ccc(C(=O)/C=C2\C(=O)Nc3ccc(Br)cc32)cc1 | 2.9 µM
26 | O=C1/C(=C/c2ccccn2)CCc2ccccc21 | 17 µM
27 | O=C(N=C(S)Nc1cc([N+](=O)[O-])ccc1O)c1ccc(Cl)cc1Cl | 10 µM
28 | Cn1cc(C(=O)C(C)(C)N)c2ccccc21 | 46.2 µM
29 | O=C1Nc2ccc([N+](=O)[O-])cc2C1=O [5-NITROISATIN] | 5.9 µM
30 | O=c1cc(-c2ccc(O)cc2)oc2cc(O)cc(O)c12 [APIGENIN] | 7 µM
31 | CCN(CC)CCCC(C)Nc1ccnc2cc(Cl)ccc12 (stereo unspecified) [CHLOROQUINE] | 150 µM
32 | O=c1c(-c2ccc(O)cc2)coc2cc(O)cc(O)c12 [GENISTEIN] | 93 µM
33 | CN(C)CCCn1cc(C2=C(c3c[nH]c4ccccc34)C(=O)NC2=O)c2ccccc21 [GF-109203] | 24 µM
34 | OC(c1cc(C(F)(F)F)nc2c(C(F)(F)F)cccc12)C1CCCCN1 (stereo unspecified) [MEFLOQUINE] | 12 µM
35 | O=c1c(O)c(-c2cc(O)c(O)c(O)c2)oc2cc(O)cc(O)c12 [MYRICETIN] | 157 µM
36 | Cn1cnc2c(NCc3ccccc3)nc(NCCO)nc21 [OLOMOUCINE] | 1100 µM
